Tests used:
Trypanosoma brucei = experiment: in vivo inhibition of trypanosomal brucei growth was determined; assay type: functional, organism-based
[1] = molecular target: T1, Diamine acetyltransferase 1 (Homo sapiens, UniProt P21673); experiment: Effect of 10 uM on spermine/spermidine-N-acetyltransferase (SSAT) induction in non-SCLC cells; assay type: cell-based
How it was run: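 NCI H157 non-small-cell lung tumor cells were exposed to 10 μM analogue. SSAT activity was assayed and expressed as pmol product/mg protein/min, then as fold increase over untreated control cells.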

[2] = molecular target: T1, Diamine acetyltransferase 1; experiment: Inhibitory activity of compound against SSAT extracted from superinduced H157 cells; assay type: cell-free
How it was run: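 SSAT came from crude extracts of superinduced H157 cells and was assayed at saturating spermidine.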

NCI-H157 [3] = experiment: Activity against H157 non-SCLC cells in culture; assay type: functional, cell-based; details: Homo sapiens
[4] = molecular target: T2, Ornithine decarboxylase (Homo sapiens) (UniProt P11926); experiment: Inhibition of ornithine decarboxylase (ODC); set-up: concentration or dose not given beside the values; details: concentration not given here
T2 sequence (whole entry): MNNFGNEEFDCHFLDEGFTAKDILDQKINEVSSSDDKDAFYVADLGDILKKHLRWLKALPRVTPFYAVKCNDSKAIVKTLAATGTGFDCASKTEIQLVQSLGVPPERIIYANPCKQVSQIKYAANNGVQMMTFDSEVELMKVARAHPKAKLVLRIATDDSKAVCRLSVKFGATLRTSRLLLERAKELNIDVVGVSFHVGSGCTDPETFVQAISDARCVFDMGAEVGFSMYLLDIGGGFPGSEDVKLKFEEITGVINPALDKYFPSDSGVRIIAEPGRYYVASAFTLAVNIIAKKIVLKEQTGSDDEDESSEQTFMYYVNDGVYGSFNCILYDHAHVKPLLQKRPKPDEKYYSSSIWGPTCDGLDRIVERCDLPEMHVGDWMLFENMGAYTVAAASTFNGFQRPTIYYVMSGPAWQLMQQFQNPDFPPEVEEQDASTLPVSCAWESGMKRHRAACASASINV

NCI-H157 [5] = experiment: Effect of exposure of H157 non-SCLC to compound (<10 uM) for 96-h, on natural polyamines and accumulation of the compound; Decrease; assay type: functional, cell-based; details: Homo sapiens
How it was run: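 H157 non-SCLC cells were treated with 10 μM analogue. Cellular putrescine, spermidine and spermine, plus the intracellular analogue, were quantified and compared with untreated control cells.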

Spermine synthase = molecular target: T3, Spermine synthase (Homo sapiens, UniProt P52788); experiment: Inhibitory activity against spermine synthase
T3 sequence (P52788 whole entry): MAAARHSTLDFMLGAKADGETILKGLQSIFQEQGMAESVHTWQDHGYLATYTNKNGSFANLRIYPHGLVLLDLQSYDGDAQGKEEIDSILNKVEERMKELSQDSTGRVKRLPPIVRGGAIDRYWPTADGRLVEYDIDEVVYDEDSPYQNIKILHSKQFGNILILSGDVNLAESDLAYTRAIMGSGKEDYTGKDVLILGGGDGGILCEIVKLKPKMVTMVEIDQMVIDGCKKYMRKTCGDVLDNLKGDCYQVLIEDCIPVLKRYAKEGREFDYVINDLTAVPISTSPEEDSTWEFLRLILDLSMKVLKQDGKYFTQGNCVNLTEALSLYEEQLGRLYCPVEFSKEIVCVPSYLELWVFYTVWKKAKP

NCI-H157 [6] = experiment: Effect of exposure of H157 non-SCLC (<10 uM) for 96-h, and accumulation of compound was determined; assay type: functional, Homo sapiens
[7] = molecular target: S-adenosylmethionine decarboxylase (Homo sapiens) (UniProt P17707); experiment: Inhibition of Inhibition of human form of S-adenosyl-methionine decarboxylase enzyme (AdoMet-DC); set-up: concentration or dose not given beside the values; details: concentration not given here
NCH82 [8] = experiment: Cytokinetic effects on H82 small-cell lung tumor line (SCLC) after 96-h treatment; assay type: functional, Homo sapiens
NCI-H157 [9] = experiment: Effect of exposure of H157 non-SCLC to compound (<10 uM) for 96-h, on natural polyamines and accumulation of the compound; No significant change; assay type: functional, cell-based; details: Homo sapiens
NCH82 [10] = experiment: In vitro activity against H82 small-cell lung tumor line (SCLC) cultures.; assay type: functional, cell-based; details: Homo sapiens
NCI-H157 [11] = experiment: Spermine/Spermidine-N1-acetyltransferase activity in NCI H157 non-SCLC tumor cells following 24-h treatment with 10 uM of compound; assay type: functional, Homo sapiens
How it was run: (§1)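 NCI H157 non-SCLC cells were exposed to 10 μM analogue alongside untreated controls. Cellular polyamines and analogue were quantified. SSAT activity was assayed in the cells and reported as pmol product/mg protein/min.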

NCI-H157 [12] = experiment: BENSpm level in NCI H157 non-SCLC tumor cells following 24-h treatment with 10 uM of compound; assay type: functional, Homo sapiens; how it was run: as §1
NCI-H157 [13] = experiment: Spermidine level in NCI H157 non-SCLC tumor cells following 24-h treatment with 10 uM of compound; assay type: functional, Homo sapiens; how it was run: as §1
NCI-H157 [14] = experiment: Putrescine level in NCI H157 non-SCLC tumor cells following 24-h treatment with 10 uM of compound; assay type: functional, Homo sapiens; how it was run: as §1
NCI-H157 [15] = experiment: In vitro activity against H157 non-small-cell lung tumor line (non-SCLC) cultures.; assay type: functional, cell-based; details: Homo sapiens
[16] = Compound was evaluated for cytotoxic activity against PC-3, DU145 and LNCaP cell lines; assay type: functional, Homo sapiens
How it was run: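 PC-3, DU145 and LNCaP prostate cancer cells were exposed to analogues over 0.1–30 μM for 120 h. Dose–response curves of growth were recorded.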

NCI-H157 [17] = experiment: CHENSpm level in NCI H157 non-SCLC tumor cells following 24-h treatment with 10 uM of compound; assay type: functional, Homo sapiens; how it was run: as §1
NCI-H157 [18] = experiment: Spermine level in NCI H157 non-SCLC tumor cells following 24-h treatment with 10 uM of compound; assay type: functional, Homo sapiens; how it was run: as §1

T1 sequence (P21673 whole entry): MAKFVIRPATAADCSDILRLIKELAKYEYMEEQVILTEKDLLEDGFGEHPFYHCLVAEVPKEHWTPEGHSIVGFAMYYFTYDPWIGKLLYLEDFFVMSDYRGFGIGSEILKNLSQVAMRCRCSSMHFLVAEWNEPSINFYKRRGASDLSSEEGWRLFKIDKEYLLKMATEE

`C[S+](C[C@@H]1O[C@H](n2cnc3c(N)ncnc32)[C@@H](O)[C@H]1O)C1C=CC(N)C1` (stereo partly drawn) gave an IC50 (Trypanosoma brucei) of 5.2 µM.
In the case of `C#CCNCCCNCCCNCCCNCC`, the Induction [1] is reported as over 500, the IC50 [2] is reported as 40 µM and the IC50 (NCI-H157 [3]) is reported as 1.1 µM. For the same molecule, the inhibition [4] was under 50% and the “Effect on polyamine pools” value (NCI-H157 [5]) was “Decrease”.
With `NCCCNCCCCCC(CCN)SC[C@H]1O[C@@H](n2cnc3c(N)ncnc32)[C@H](O)[C@@H]1O` (stereo partly drawn) the IC50 (Spermine synthase) was 0.02 µM.
In the case of `CCNCCCNCCCNCCCNC1CCCCCC1`, the Induction [1] is reported as over 500, the Amount (NCI-H157 [6]) is reported as >20 nM (mg of protein)-1 and the “Effect on polyamine pools” value (NCI-H157 [5]) is reported as “Decrease”.
For `CCNCCCNCCCNCCCNCC1CCCCC1`, the Induction [1] was under 50, the Amount (NCI-H157 [6]) was >20 nM (mg of protein)-1 and the inhibition [4] was under 50%. The “Effect on polyamine pools” value (NCI-H157 [5]) was “Decrease” and the inhibition [7] was under 50%.
In the case of `CCNCCCNCCCNCCCO`, the Induction [1] is reported as over 500, the Effect (NCH82 [8]) is reported as 0 and the Amount (NCI-H157 [6]) is reported as >20 nM (mg of protein)-1. The inhibition [4] was under 50%, the “Effect on polyamine pools” value (NCI-H157 [5]) was “Decrease” and the inhibition [7] was under 50%.
In the case of `CCNCCCNCCCNC1CCCCCC1`, the Induction [1] is reported as over 50, the inhibition [4] is reported as under 50% and the “Effect on polyamine pools” value (NCI-H157 [5]) is reported as “Decrease”.
In the case of `CCNCCCNCCCCCCCNCCCNCC1CCCCCC1`, the Induction [1] is reported as 0, the NC (NCI-H157 [9]) is reported as “No significant change” and the Amount (NCI-H157 [6]) is reported as <20 nM (mg of protein)-1. It also gave an inhibition [4] of under 50% and an inhibition [7] of under 50%.
In the case of `CCNCCCNCCCNCC1CCCCCC1`, the Induction [1] is reported as over 500, the Amount (NCI-H157 [6]) is reported as >20 nM (mg of protein)-1 and the “Effect on polyamine pools” value (NCI-H157 [5]) is reported as “Decrease”.
In the case of `CCNCCCNCCCNCCCN1CCCCCC1`, the Induction [1] is reported as over 500 and the “Effect on polyamine pools” value (NCI-H157 [5]) is reported as “Decrease”.
With `CCNCCCNCCCNCCCNCC1CCCCCC1` the Induction [1] was 0, the IC50 (NCH82 [10]) was 0.7 µM and the Activity (NCI-H157 [11]) was 781 (pM of product) min-1 (mg of protein)-1. The Polyamine level (NCI-H157 [12]) was 0, the Polyamine level (NCI-H157 [13]) was 6.44 and the Polyamine level (NCI-H157 [14]) was 4.28. The IC50 (NCI-H157 [15]) was 0.4 µM, the Amount (NCI-H157 [6]) was >20 nM (mg of protein)-1 and the CC [16] was 30 µM. It also gave an inhibition [4] of under 50%, a Polyamine level (NCI-H157 [17]) of 14.66 and a Polyamine level (NCI-H157 [18]) of 15.97. For the same molecule, the “Effect on polyamine pools” value (NCI-H157 [5]) was “Decrease” and the inhibition [7] was under 50%.
In the case of `CCNCCCCNCCCNCC`, the Induction [1] is reported as over 50, the Amount (NCI-H157 [6]) is reported as >20 nM (mg of protein)-1 and the inhibition [4] is reported as over 50%. For the same molecule, the “Effect on polyamine pools” value (NCI-H157 [5]) was “Decrease” and the inhibition [7] was under 50%.
For `CCNCCCNCCCNCCCNCC1CCCC1`, the Induction [1] was over 500, the Amount (NCI-H157 [6]) was >20 nM (mg of protein)-1 and the inhibition [4] was over 50%. For the same molecule, the “Effect on polyamine pools” value (NCI-H157 [5]) was “Decrease” and the inhibition [7] was over 50%.

From ChEMBL document CHEMBL1134460, “Terminally alkylated polyamine analogues as chemotherapeutic agents” (J Med Chem, 2001)
